Rows were chosen to be rich in hits. Some 2.2% of all compounds tested hit in one or more screens of this group.
COUP-TFII inh = NR2F2 transcriptional activity inhibitors, primary screen, cell-based, luciferase reporter, HEK293T, luminescence; COUP transcription factor 2 (Homo sapiens), P24468; HEK293T NGFI-A luciferase reporter; inhibition, % at 8.6 µM; 370,000 compounds, 0.7% hits; AID 686940, 2013;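 active = inhibition above a per-plate cutoff, mean inhibition of test wells between control levels plus 3 SD, cut at about 38% in these data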;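 also: cells cotransfected with COUP-TFII expression vector driving the NGFI-A reporter; 0% = median of COUP-TF2 test wells and 100% = reporter-only cells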
Target sequence (P24468 whole entry, looked up): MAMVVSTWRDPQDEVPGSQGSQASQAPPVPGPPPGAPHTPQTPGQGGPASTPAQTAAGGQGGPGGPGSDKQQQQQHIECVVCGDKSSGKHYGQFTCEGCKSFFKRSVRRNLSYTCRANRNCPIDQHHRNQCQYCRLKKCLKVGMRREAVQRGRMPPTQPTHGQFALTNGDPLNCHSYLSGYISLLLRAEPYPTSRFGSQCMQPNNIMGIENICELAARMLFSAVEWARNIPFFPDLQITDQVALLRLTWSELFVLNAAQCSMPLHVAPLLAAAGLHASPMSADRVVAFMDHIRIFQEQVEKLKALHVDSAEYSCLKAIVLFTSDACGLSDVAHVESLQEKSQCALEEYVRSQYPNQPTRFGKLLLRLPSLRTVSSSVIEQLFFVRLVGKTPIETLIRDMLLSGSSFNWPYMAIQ
GalR3 antagonist = GalR3 antagonists in HEK293 cells, primary screen, cell-based, fluorescence readout | Galanin receptor type 3 (Homo sapiens), O60755 | HEK293 GalR3-CNG cAMP membrane potential fluorescence; galR3 body fused to GalR1 C-terminus | inhibition, % at 3 µM | 360,000 compounds, 0.44% hits | AID 651719, 2012;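 active = inhibition above the screen-wide average plus 3 SD, cut at about 13% in these data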;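 also: forskolin and galanin both at EC90 stimulate the cells; cAMP rise reported by CNG channel membrane potential dye signal; 0% = forskolin plus galanin with DMSO and 100% = forskolin alone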
Target sequence (O60755 1-299 limits assumed): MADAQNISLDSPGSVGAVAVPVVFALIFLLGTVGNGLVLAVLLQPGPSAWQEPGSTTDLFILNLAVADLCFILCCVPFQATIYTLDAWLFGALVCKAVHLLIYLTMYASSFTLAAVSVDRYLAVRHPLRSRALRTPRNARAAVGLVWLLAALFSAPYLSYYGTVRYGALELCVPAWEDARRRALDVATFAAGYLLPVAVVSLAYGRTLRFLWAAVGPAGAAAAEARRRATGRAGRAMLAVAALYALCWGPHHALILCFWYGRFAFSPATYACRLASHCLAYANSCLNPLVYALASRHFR
NR2E3 ag-1 = NR2E3 agonists in two-hybrid cells, primary screen, cell-based, luminescence, CHO-S, Gal4-NCOR/VP16-NR2E3. inhibition of corepressor binding, % at 3.98 µM. AID 602229, 2012. luciferase. Photoreceptor-specific nuclear receptor (Homo sapiens), Q9Y5X4. 360,000 compounds, 0.35% hits;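 active = inhibition above the mean of all tested compounds plus 3 SD, cut at about 70% in these data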;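 also: 0% = DMSO with NR2E3 transfected cells and 100% = cells lacking NR2E3 construct; higher means lower luciferase signal from less NR2E3 corepressor binding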
NR2E3 ag-2 = inhibitors of NR2E3-RetCOR corepressor binding, primary screen, NR2E3 agonist project, biochemical, TR-FRET, GST-NR2E3, biotin-RetCOR | Photoreceptor-specific nuclear receptor (Homo sapiens), Q9Y5X4 | 1536-well | inhibition of corepressor binding, % at 4.78 µM | 320,000 compounds, 0.12% hits | AID 2300, 2010;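 active = percent inhibition above the cutoff of mean plus 3 SD of all tested compounds, set per screening campaign, cut at about 20% in these data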;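 also: 0% = DMSO wells and 100% = biotin wells as full block of FRET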
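system = GST-tagged NR2E3 plus biotinylated RetCOR corepressor | input = 1.35 nM GST-NR2E3 | also added = 7 nM biotin-RetCOR | schedule = 5 h incubation at 4 °C | measured by = TR-FRET with europium anti-GST and streptavidin-D2, 340 nm excitation | read-out = percent loss of FRET ratio relative to control wells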
SMARCA2 activ = SMARCA2 (BRM) function activators, primary screen, cell-based, luminescence, high throughput. MG213 cells, MMTV-luciferase reporter, dexamethasone, overnight. activation, % at 9.1 µM. 370,000 compounds, 1% hits; in the data active = activation above about 7.8%;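 also: 0% = vehicle wells and 100% = reference activator wells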
SMARCA2 act conf = SMARCA2 (BRM) function activators, confirmation, cell-based, luminescence, triplicate; shares compounds with SMARCA2 activ; MG213 cells, MMTV-luciferase with dexamethasone, overnight; MG213 cells expressing E1A, Rb sequestered; DMSO wells 0%, reference activator 100%; activation, % at 9.1 µM; 3,500 compounds, 30% hits; AID 652260, 2013;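 active = activation above its plate's cutoff, the mean activation of tested wells plus 3 SD, cut at about 7.9% in these data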
GAL4-VP16 Luc = GAL4-VP16 luciferase reporter activation, counter-screen for SMARCA2 (BRM) activator project, cell-based, pG5luc, luminescence, high throughput; shares compounds with SMARCA2 activ; HEK293 GAL4-VP16 pG5luc reporter; scaled: DMSO wells 0%, SAHA wells 100%; activation, % at 9.1 µM; 3,500 compounds, 41% hits; AID 686939, 2013;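 active = activation above the solvent-only control well mean plus 3 SD, averaged across control plates, cut at about 5.2% in these data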
* hit, by the source's call; . = not tested or not shown.

SMILES	COUP-TFII inh	GalR3 antagonist	NR2E3 ag-1	NR2E3 ag-2	SMARCA2 activ	SMARCA2 act conf	GAL4-VP16 Luc
CC1(C)CC(=O)N(CC(=O)N2CCN(Cc3ccccc3)CC2)c2ccccc2S1(=O)=O	0.4	.	.	.	-2.5	.	.
Cc1c(C)n(Cc2ccc(-c3ccccc3C(=O)O)cc2)c2ccc(C(=O)N[C@@H](C)c3ccc([N+](=O)[O-])cc3)cc12	-8.5	.	.	.	-1.8	.	.
O=C(O)CCCNS(=O)(=O)c1ccc(F)cc1	1.3	-1.9	3.9	1.4	8.8*	4.7	-0.3
CC1CCCCC1N(C(=O)c1cc(C2CC2)on1)C1CCCCCC1 (stereo not drawn)	12.1	.	.	.	-2.6	.	.
Cc1cc(NC(=O)CCS(=O)(=O)c2nc(-c3ccccc3)cc(C(F)(F)F)n2)no1	-7.9	6.1	3.6	-0.7	9.3*	-15.1	2.8
CCC[C@H]1[C@@H](NC(=S)Nc2ccccc2Cl)CC[C@@]23CCCN2C(=O)CCC[C@@H]13	-6.7	.	.	.	.	.	.
O=C(CCN1C(=O)/C(=C/c2ccccc2Cl)SC1=S)Nc1ccccc1C(=O)O	-7.3	-8.5	-24.2	-0.2	-2.0	.	.
COc1ccc(-c2noc(C3CCCN(C(=O)Nc4ccc(C)c(F)c4)C3)n2)cc1 (stereo not drawn)	-10.1	.	.	.	-4.3	.	.
O=[N+]([O-])c1ccc(COc2ccc(-c3[nH]ncc3-c3ccc(Cl)cc3)c(O)c2)cc1	-5.2	-2.8	-12.0	-0.9	-1.0	.	.
COc1ccc(COc2ccsc2C(=O)Nc2ccc(Cl)c(Cl)c2)cc1	1.9	-4.9	-1.0	5.0	10.7*	-2.7	-1.0
CN(Cc1ccc(F)cc1)C(=O)c1cccc2c1C(=O)N(Cc1cccnc1)C2	3.5	.	.	.	-4.9	.	.
CN(C)c1ccc(C(=O)N/N=C/c2ccccn2)cc1	-46.0	7.1	-29.4	3.9	1.7	.	.
Cc1ccc(S(=O)(=O)N2CCOCC2)cc1C(=O)NCc1cccnc1	-12.3	0.8	-4.0	1.9	10.2*	0.2	0.9
O=C(OCc1cn(Cc2cc(F)cc(F)c2)nn1)N1CCOCC1	-7.2	.	.	.	-6.3	.	.
Cc1nnc(NC(=O)c2ccc3c(c2)OCO3)s1	-40.7	-4.1	-81.8	-0.9	10.3*	7.0	9.5*
Cc1ccc(-n2nc3c(=O)n(CC(=O)NCCCc4ccccc4)nc(C)c3c2C)cc1	11.8	-9.4	19.6	1.4	0.7	.	.
O=C(O)c1cccc(Nc2c([N+](=O)[O-])c(=O)oc3ccccc23)c1	-6.9	-0.4	-5.7	0.0	8.9*	-2.7	0.6
CCC(O)(CC)C(=O)NN(C(=O)CCl)c1ccccc1	-8.6	-2.0	1.2	0.9	8.7*	1.5	-0.1
CCc1ccc(OC(=O)Nc2ccccc2)cc1	-47.2	-11.0	-124.4	.	10.5*	9.2*	11.8*
c1ccc(CNc2nc(NCCOc3ccccc3)c3sccc3n2)cc1	28.9	-6.8	44.9	.	-5.4	.	.
CC(=O)Nc1cccc(-c2cc(NC=O)c3ncc(-c4cccc(C(C)=O)c4)n3c2)c1	-10.8	-5.3	4.8	.	11.0*	3.3	6.5*
Nc1nc(Sc2ccc([N+](=O)[O-])c3nonc23)c2[nH]cnc2n1	2.4	-4.3	12.4	.	26.4*	-15.4	0.7
CC(=O)Nc1ccc2c(c1)C(=O)N(C)[C@H]1CC[C@H](CC(=O)NCc3ccc(F)cc3)O[C@@H]1CO2	1.2	.	.	.	3.1	.	.
CCOc1ccc(OCc2cccc(C(=O)N/N=C/c3cccnc3)c2)cc1	-39.3	-9.8	-236.4	0.5	8.5*	12.7*	21.0*
COc1ccccc1CNC(=O)C[C@H]1CC[C@H]2[C@@H](COc3ccc(NC(=O)Nc4ccccc4)cc3C(=O)N2C)O1	5.8	.	.	.	-3.8	.	.
SMILES	COUP-TFII inh	GalR3 antagonist	NR2E3 ag-1	NR2E3 ag-2	SMARCA2 activ	SMARCA2 act conf	GAL4-VP16 Luc
CCOC(=O)c1[nH]c2cc(OC)c(OC)cc2c1NC(=O)c1ccc2c(c1)OCO2	1.6	-2.6	3.1	-0.1	-2.2	.	.
COC(=O)[C@]12C[C@H](CC(=O)N3CCCC3)C(=O)N(Cc3cccc4ccccc34)C1=C[C@H](C1CCCC1)O[C@@H]2C	1.9	.	.	.	-5.1	.	.
CC(NC(=O)CCSCCC(=O)NC(C)c1ccccc1)c1ccccc1 (stereo not drawn)	7.8	-2.4	8.2	1.2	-2.2	.	.
Cc1cccc2sc(NC(=O)c3ccc(OCC4CCCO4)cc3)nc12 (stereo not drawn)	-9.3	-6.6	-91.8	-1.0	11.6*	-2.2	3.5
CCc1ccc(OCC(=O)NC(=S)Nc2ccc(F)cc2)c(Br)c1	-20.0	-3.7	-6.6	4.3	8.9*	3.9	3.5
CCCC/C=C1/[C@@H](c2ccc(Cl)cc2)N(Cc2ccc3c(c2)OCO3)C2=N[C@@H](c3ccccc3)CC(=O)N21	2.9	.	.	.	-4.1	.	.
Cc1ccccc1-c1nnc(SCc2ccccc2)o1	-37.6	-5.9	-129.4	-1.9	13.0*	6.6	4.6
CC1CCN(C(=O)CSc2nnc3c(n2)[nH]c2ccc(F)cc23)CC1	16.6	-9.6	-1.8	-0.3	-0.6	.	.
O=C1NC(=S)SC1=Cc1cccs1	4.3	-4.6	-32.0	.	-0.2	.	.
CCN(CC)CCNc1ccc(C)c2sc3ccc(O)cc3c(=O)c12	-89.2	-3.6	-17.0	.	8.4*	18.2*	4.5
Cc1ccccc1N/C(SCc1cccc(Br)c1)=C(/C#N)C(N)=O	-7.1	-10.3	5.0	-1.3	9.7*	-3.9	0.5
COc1c(F)c(F)c(C(=O)Nc2ccccc2N2CCN(C(=O)C(C)C)CC2)c(F)c1F	0.6	1.0	-8.9	0.5	8.0*	-3.8	-0.8
CCOC(=O)[C@@]12CCCC=C1N(CCc1ccc(Cl)cc1)C(=O)[C@H]2CC(=O)N1CCCCC1	29.8	.	.	.	-2.5	.	.
Cc1onc(-c2ccccc2)c1C(=O)NC(=S)NNC(=O)c1ccccc1O	26.1	-1.1	12.0	0.7	-5.5	.	.
O=c1c2ccccc2oc2c1oc1ccccc12	-22.3	-7.1	-107.9	.	14.2*	5.1	9.0*
CCCCNS(=O)(=O)CC1NCc2cc(OC)ccc21 (stereo not drawn)	-16.3	.	.	.	-6.1	.	.
O=C(NN=C1C2CC3CC1CC(Cl)(C3)C2)c1ccccn1	-41.2	-2.1	-113.1	1.7	9.1*	6.8	2.0
O=C(/C=C/c1ccccc1)Nc1cccc(C(=O)NC2CC2)c1	-35.1	-6.9	-60.4	.	12.5*	0.8	6.7*
Cc1ccc2nc(SCC(=O)Nc3ccc4c(c3)CCC4)[nH]c2c1	-8.9	-1.1	2.3	0.4	-3.3	.	.
C#Cc1cccc(Nc2nc(NCCOC)nc3ccsc23)c1	15.2	-5.7	26.7	.	0.1	.	.
